According to article PMC3177973 (Biochemistry, 2011):

Key:
α-synuclein [1] = molecular target: T1, α-synuclein (Homo sapiens, UniProt P37840); assay: TEM imaging of α-syn aggregation assays; assay type: biochemical; conditions: 2 molar equivalents; images after 16–24 hrs; AA = amorphous aggregates
How it was run: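 Full-length 140-residue α-syn was expressed in E. coli BL21(DE3) and purified by anion exchange. It was used at 100 μM in 20 mM Tris-HCl pH 7.5, at 37 °C with vigorous stirring, with or without peptide. HFIP was added to 1.5 vol-% to start aggregation. After 16–24 h, a freshly agitated 5 μL aliquot was adsorbed on formvar/carbon-coated copper grids, negatively stained with 2% uranyl acetate and imaged by TEM.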

α-synuclein [2] = molecular target: T1, α-synuclein; assay: α-syn aggregation assay, CD spectroscopy; assay type: biochemical; conditions: 2 molar equivalents; for β CD signal, % β, α-syn assay: at 16 h (no time printed for MrH3b); for Effect on course, onset or lag time of α-syn aggregation (in words): monitored by CD and ThT
How it was run: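 Recombinant full-length α-syn was expressed in E. coli BL21(DE3) and used at 100 μM in 20 mM Tris-HCl pH 7.5. Aggregation was started by HFIP addition (1.5 vol-% final) under continuous stirring at 37 °C, with or without inhibitor peptide and without ThT. Every 2–4 h, a 5 μL aliquot was diluted into 195 μL of 1.5% HFIP buffer (2.5 μM α-syn). Spectra were recorded in 0.1 cm cells to follow the random coil-to-β transition, corrected for inhibitor contribution.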

α-synuclein [3] = molecular target: T1, α-synuclein; conditions: similar effect as WW2; cited from earlier work

| Molecule | Fibril Morphology (TEM), α-syn (α-synuclein [1]) | Time by which β CD signal appears, α-syn assay (α-synuclein [2]) | β CD signal, % β, α-syn assay (α-synuclein [2]) | Effect on course, onset or lag time of α-syn aggregation (in words) (α-synuclein [2]) | Excess of inhibitor required for non-amyloid α-syn aggregates (α-synuclein [3]) | β CD signal, α-syn assay (in words) (α-synuclein [2]; 100 μM α-syn, 1.5 vol-% HFIP) |
| --- | --- | --- | --- | --- | --- | --- |
| Ac-KIVTSAK [ssMrH] | Normal | β signal within 6 h, 100% 16 h hours | 100% | no effects on the course of α-syn aggregation |  |  |
| O=C(O[C@@H]1Cc2c(O)cc(O)cc2O[C@@H]1c1cc(O)c(O)c(O)c1)c1cc(O)c(O)c(O)c1 [EGCG, (−)-epigallocatechin-3-gallate] |  |  |  |  | 5 fold excess |  |
| KKLTVWI [ssW] | Normal + AA |  | 80% | delays aggregation (as monitored by CD) |  | Helical at 4–6 hours 80 % β at 16 h |
